What is called inhibition is the change of the read-out against control, counted positive when it falls. One may read the IC50 as the midpoint of a concentration-inhibition curve.

Series [1] deals with RAW264.7. Kind of series: Antiinflammatory activity against LPS-stimulated mouse RAW264.7 cells assessed as inhibition of NO production at 50 uM after 20 hrs relative to control. Format: functional. The conditions noted are these: RAW264.7, 20 h. The procedure, abridged: (§1)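 RAW 264.7 cells plated at 1 × 10⁵ cells/mL in 10% FBS–DMEM and grown 24 h, then moved to 1% FBS medium. Cells were stimulated with LPS (1 µg/mL) with or without compound for 20 h. Nitrite accumulated in supernatant was read by Griess reagent (10 min, room temperature, A570). Inhibition is relative to LPS control, n = 3; IC50 given as mean ± SD of three experiments.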

Series [2] relates to RAW264.7. Briefly: Antiinflammatory activity against LPS-stimulated mouse RAW264.7 cells assessed as inhibition of NO production at 20 uM after 20 hrs relative to control. In kind it is functional. The conditions noted are these: RAW264.7, 20 h. The procedure, abridged: as §1
In series [3] the test system is RAW264.7. Briefly: Suppression of LPS-induced NF-kappaB p65 subunit translocation into nucleus in mouse RAW264.7 cells assessed as p65 protein level at 5 uM after 30 mins pretreated 30 mins before LPS challenge by Western blot. Format: functional, cell-based. The procedure, abridged: (§2)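 Macrophages were pretreated with compound for 30 min, then given LPS (1 µg/mL) for a further 30 min. Nuclear extracts were immunoblotted for p65, with levels normalized to PARP as the loading control.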
On the technique in general: Immunoblotting shows a protein as a band on a membrane.

In series [4] the test system is RAW264.7. Kind of series: Inhibition of iNOS protein expression in LPS-stimulated mouse RAW264.7 cells at 5 uM after 20 hrs by Western blot. Format: functional. The conditions noted are these: RAW264.7, 20 h. The procedure, abridged:
(§3)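 RAW 264.7 cells were exposed to compound for 20 h during LPS (1 µg/mL) activation, then washed and lysed. 20 µg lysate protein was run on 8% SDS-PAGE, blotted to PVDF and probed for iNOS and actin. iNOS band density was normalized to actin; mean ± SD of three independent densitometric analyses.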

The test system of series [5] is RAW264.7. Kind of series: Inhibition of iNOS mRNA expression in LPS-stimulated mouse RAW264.7 cells at 5 uM after 6 hrs by RT-PCR. In kind it is functional, cell-based. The procedure, abridged: (§4)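 RAW 264.7 cells (1.8 × 10⁶ per 60 mm dish) were stimulated 6 h with LPS (1 µg/mL) with or without compound. Total RNA was extracted and 2 µg was reverse transcribed with random hexamers. PCR ran 25 cycles (94 °C, 55 °C, 72 °C, 30 s each), and products were resolved on 2% agarose. iNOS was normalized to β-actin; mean ± SD of three densitometric analyses.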

The subject of series [6] is RAW264.7. Briefly: Inhibition of iNOS protein expression in LPS-stimulated mouse RAW264.7 cells at 10 uM after 20 hrs by Western blot. Format: functional, cell-based. The procedure, abridged:
as §3

Series [7] has as its system RAW264.7. Briefly: Cytotoxicity against mouse RAW264.7 cells. Format: cell-based.
Series [8] deals with RAW264.7. Kind of series: Antiinflammatory activity against LPS-stimulated mouse RAW264.7 cells assessed as inhibition of NO production after 20 hrs. In kind it is functional, cell-based. The conditions noted are these: RAW264.7, 20 h. The procedure, abridged: as §1
In series [9] the test system is RAW264.7. Kind of series: Suppression of LPS-induced NF-kappaB p65 subunit translocation into nucleus in mouse RAW264.7 cells assessed as p65 protein level at 10 uM after 30 mins pretreated 30 mins before LPS challenge by Western blot. In kind it is functional, cell-based. The procedure, abridged:
as §2

For series [10], the system named is RAW264.7. Briefly: Antiinflammatory activity against LPS-stimulated mouse RAW264.7 cells assessed as inhibition of NO production at 5 uM after 20 hrs relative to control. Format: functional. The conditions noted are these: RAW264.7, 20 h. The procedure, abridged: as §1
The nature of series [11]: Peroxynitrite radical scavenging activity assessed as dihydrohodamine 123 product by cell free assay. The procedure, abridged:
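In a cell-free system, oxidation of dihydrorhodamine 123 by authentic peroxynitrite was monitored by fluorescence.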

Series [12] relates to RAW264.7. Briefly: Inhibition of iNOS mRNA expression in LPS-stimulated mouse RAW264.7 cells at 10 uM after 6 hrs by RT-PCR. In kind it is functional, cell-based. The procedure, abridged:
as §4

Active and inactive are the calls of the source. The calls are words filed in the database; no cut-off is given here.

For the compound `CCN/C(=N/c1ccc(OCCn2c3ccccc3c3ccccc32)cc1)SCc1ccc(C(=O)OC)cc1`, the inhibition at 50 µM in the series with RAW264.7 [1] was found to be 17%. Besides, the inhibition at 20 µM in the series with RAW264.7 [2] was found to be 14%.

`CCN/C(=N/c1ccc(OCCn2c3ccccc3c3ccccc32)cc1)SC(C)C`: the result in the series with RAW264.7 [3] and in the series with RAW264.7 [9] was Active. Further, the inhibition at 20 µM with RAW264.7 [2] came out at 48%. The same compound returned an inhibition at 5 µM in the series on RAW264.7 [4] of 79%. In addition, the inhibition result in the series on RAW264.7 [5] is “Active”. For the same compound, the “iNOS protein expression inhibition” value with RAW264.7 [6] was “Active”. Also, the Activity entry in the series on RAW264.7 [7] was “Non-toxic”. Also, in the series on RAW264.7 [8], the half-maximal inhibitory concentration (IC50) was found to be 1.3 µM.

Turning to `CCCc1ccc(NC(=S)NCC)cc1`, the inhibition at 50 µM with RAW264.7 [1] amounted to 23%. The inhibition at 20 µM in the series on RAW264.7 [2] is less than 10%.

As to `CC(C)S/C(N)=N\c1ccc(OCCn2c3ccccc3c3ccccc32)cc1`, the inhibition at 50 µM in the series with RAW264.7 [1] amounted to 30%. The inhibition at 20 µM in the series with RAW264.7 [2] was found to be 22%.

For `CCNC(=S)Nc1ccc(C)cc1`, the inhibition at 50 µM with RAW264.7 [1] was 14%. In addition, in the series with RAW264.7 [2], the inhibition at 20 µM is less than 10%.

Regarding `CCN/C(=N/c1ccc(OCCn2c3ccccc3c3ccccc32)cc1)SCc1ccc(F)cc1`, the inhibition at 50 µM with RAW264.7 [1] amounted to 40%. Moreover, the inhibition at 20 µM with RAW264.7 [2] amounted to 36%.

Turning to `CCN/C(=N/c1ccc(-c2ccccc2)cc1)SC(C)C`, in the series with RAW264.7 [10], the inhibition at 5 µM came to 13%. In addition, the inhibition at 50 µM in the series on RAW264.7 [1] amounted to 96%. The inhibition at 20 µM in the series with RAW264.7 [2] was found to be 85%. The “iNOS protein expression inhibition” value in the series on RAW264.7 [6] is “Active”. Besides, the Activity entry with RAW264.7 [7] is recorded as “Non-toxic”. Further, the 50% inhibitory concentration (IC50) in the series on RAW264.7 [8] is 11.2 µM. For the same compound, in the series on RAW264.7 [9], the outcome was Active.

For the compound `CCN/C(=N/c1ccc(C)cc1)SC(C)C`, the inhibition at 50 µM in the series on RAW264.7 [1] was 14%. For the same compound, the inhibition at 20 µM with RAW264.7 [2] was less than 10%.

`CCN/C(=N/c1ccc(OCCn2c3ccccc3c3ccccc32)cc1)SCc1ccc(C(=O)O)cc1`: the inhibition at 5 µM in the series with RAW264.7 [10] worked out at 39%. The inhibition at 50 µM in the series on RAW264.7 [1] was 100%. In addition, the inhibition at 20 µM with RAW264.7 [2] is 90%. Also, in series [11], the SC50 was 14 µM. In addition, the “iNOS protein expression inhibition” value in the series with RAW264.7 [6] was “Active”. Besides, the Activity entry with RAW264.7 [7] is “Non-toxic”. In addition, the IC50 with RAW264.7 [8] was determined as 5.3 µM. For the same compound, the outcome in the series on RAW264.7 [9] was Active.

As to `CCN/C(=N/c1ccc(OCC)cc1)SC(C)C`, the inhibition at 50 µM in the series on RAW264.7 [1] was found to be 22%. Besides, the inhibition at 20 µM with RAW264.7 [2] was less than 10%.

Regarding `COc1cc(/C=C/C(=O)CC(=O)/C=C/c2ccc(O)c(OC)c2)ccc1O` [CURCUMIN], the inhibition result with RAW264.7 [12] is “Active”. Moreover, the Activity entry with RAW264.7 [7] is “Non-toxic”. In addition, in the series on RAW264.7 [9], the outcome was Active.

As to `CCNC(=S)Nc1ccc(OCC)cc1`, in the series with RAW264.7 [1], the inhibition at 50 µM worked out at 12%. Moreover, the inhibition at 20 µM with RAW264.7 [2] was less than 10%.

Turning to `CCNC(=S)Nc1ccc(O)cc1`, the inhibition at 50 µM with RAW264.7 [1] was found to be 20%. Besides, the inhibition at 20 µM in the series on RAW264.7 [2] was less than 10%.

Consider `CCS/C(N)=N\c1ccc(OCCn2c3ccccc3c3ccccc32)cc1`, for which the inhibition at 50 µM in the series with RAW264.7 [1] was found to be 64%. In addition, in the series with RAW264.7 [2], the inhibition at 20 µM came out at 32%.

`CCN/C(=N/c1ccc(OCCn2c3ccccc3c3ccccc32)cc1)SCc1ccccc1`: the inhibition at 50 µM with RAW264.7 [1] came out at 33%. Moreover, in the series with RAW264.7 [2], the inhibition at 20 µM came to 31%.

As for `CCN/C(=N/c1ccc(OCCn2c3ccccc3c3ccccc32)cc1)SC`, the inhibition at 50 µM with RAW264.7 [1] is 100%. For the same compound, the inhibition at 20 µM in the series with RAW264.7 [2] turned out to be 99%. Also, in the series on RAW264.7 [6], the “iNOS protein expression inhibition” value is “Active”. Besides, the Activity entry in the series with RAW264.7 [7] is reported as “Non-toxic”. In the series on RAW264.7 [8], the IC50 stood at 2.9 µM. In the series with RAW264.7 [9], the result was Active.

`CCNC(=S)Nc1ccc(-c2ccccc2)cc1`: the inhibition at 50 µM in the series with RAW264.7 [1] was found to be 23%. Moreover, the inhibition at 20 µM with RAW264.7 [2] is less than 10%.

`CCCc1ccc(/N=C(/NCC)SC(C)C)cc1`: in the series on RAW264.7 [1], the inhibition at 50 µM was 71%. The inhibition at 20 µM in the series on RAW264.7 [2] is less than 10%.

As to `CCN/C(=N/c1ccc(Cl)cc1)SC(C)C`, the inhibition at 50 µM in the series on RAW264.7 [1] is 62%. For the same compound, the inhibition at 20 µM in the series with RAW264.7 [2] was less than 10%.

Turning to `CCNC(=S)Nc1ccc(Cl)cc1`, the inhibition at 50 µM in the series with RAW264.7 [1] came out at 11%. The inhibition at 20 µM with RAW264.7 [2] is less than 10%.

In the case of `CS/C(N)=N\c1ccc(OCCn2c3ccccc3c3ccccc32)cc1`, in the series with RAW264.7 [1], the inhibition at 50 µM turned out to be 24%. Also, the inhibition at 20 µM in the series with RAW264.7 [2] amounted to 22%.

Values taken from ChEMBL document CHEMBL1136868, “Synthesis of phenylisothiourea derivatives as inhibitors of NO production in LPS activated macrophages” (Bioorg Med Chem Lett, 2009).
